From publication PMC9636331 (Blood Advances, 2022)
“And” between values parts separate entries of the source, which are not always exact repeats. Identical values can stand only once. “Also recorded” adds a separate entry of the source.

What was measured:
[1] = ref data on file, cited from earlier work
[2] = test system: PNH patients with active hemolysis; test: Safety and tolerability; format: in vivo, human
[3] = test system: fragment Bb; test: Circulating fragment of factor B; format: in vivo, human; settings: after the first dose of 25 mg twice daily or higher
Outline: (§1)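 Adult PNH patients, randomized 1:1, took the test compound 25 mg twice daily for 4 weeks then 100 mg twice daily (cohort 1), or 50 mg then 200 mg twice daily (cohort 2). Alternative-pathway target engagement was measured as circulating fragment Bb and by Wieslab assay. Sigmoid Emax models related both to individual steady-state Ctrough at baseline and after 4 weeks at each dose (days 29, 57).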

[4] = test system: PNH patients with persistent hemolysis despite ongoing treatment with eculizumab; settings: add-on to eculizumab, week 13; cited from earlier work
[5] = test system: complement alternative pathway; test: Wieslab complement assay; format: in vivo, human; settings: 200 mg twice daily; data not shown
Outline: as §1

[6] = test system: PNH-type RBCs; test: Flow cytometry of PNH-type RBCs and C3 fragment deposition on RBCs; format: in vivo, human
[7] = test system: PNH patients with active hemolysis; test: Hb and other markers of hemolysis; format: in vivo, human
Outline: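 Secondary hemolysis markers (total and free Hb, bilirubin, reticulocyte count, RBC count, haptoglobin) were measured in PNH patients over 12 weeks of twice-daily test compound. Dosing was 25 mg for 4 weeks then 100 mg (cohort 1), or 50 mg then 200 mg (cohort 2). Baseline for each variable was the mean of all pretreatment values.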

[8] = test system: PNH patients with active hemolysis; test: Serum LDH levels, phase 2 study of iptacopan monotherapy; format: in vivo, human; settings: cohort 2 (50/200 mg bid), until week 12
Outline: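 Primary endpoint: serum LDH reduction ≥60% from baseline, or LDH below ULN, at any time up to week 12. Baseline was the mean of the last 3 screening values before randomization. If LDH had not fallen ≥40% by day 15, the dose was to be raised from day 17, and raised further for cohort 1 at day 29, with a maximum of 200 mg twice daily.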

[9] = Plasma pharmacokinetics of iptacopan; format: in vivo, human
Outline: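 Plasma samples were taken predose on days 2, 15, 29 and 57, and at 0.25, 1, 2, 4 and 6 h post-dose on days 29 and 57. Doses were 25/50 mg twice daily for 4 weeks, then 100/200 mg twice daily. Assay was validated LC-MS/MS, LLOQ approximately 1 ng/mL. Cmax, AUC, Ctrough and Tmax were derived noncompartmentally.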

[10] = nonclinical and phase 1 studies
[11] = until data cutoff, listed as iptacopan

## CCO[C@H]1CCN(Cc2c(OC)cc(C)c3[nH]ccc23)[C@H](c2ccc(C(=O)O)cc2)C1 [Iptacopan]
[1]; [10]
  Absorption: high absorption
  Clearance: moderate clearance
[1]
  Direct renal excretion (share of clearance): ~25%
  Ethnic sensitivity: no ethnic sensitivity
  Food effect: no food effect
  Terminal half-life in human plasma: approximately 20 hours
[2]; 25 mg/100 mg, n = 7
  AE by preferred term: Abdominal discomfort: 2 (28.6) n (%)
  AE by preferred term: Blood alkaline phosphatase increased: 1 (14.3) n (%)
  AE by preferred term: Cough: 2 (28.6) n (%)
  AE by preferred term: Headache: 1 (14.3) n (%)
  AE by preferred term: Oropharyngeal pain: 2 (28.6) n (%)
  AE by preferred term: Pyrexia: 2 (28.6) n (%)
  AE by preferred term: Upper respiratory tract infection: 2 (28.6) n (%)
  AEs leading to discontinuation of study treatment, number of events (nE): 0
  AEs leading to discontinuation of study treatment, number of patients: 0 nS (%)
  AEs of mild intensity, number of events (nE): 29
  AEs of mild intensity, number of patients: 4 (57.1) nS (%)
  AEs of moderate intensity, number of events (nE): 2
  AEs of moderate intensity, number of patients: 1 (14.3) nS (%)
  AEs of severe/serious intensity, number of events (nE): 0
  AEs of severe/serious intensity, number of patients: 0 nS (%)
  Study drug-related AEs leading to discontinuation of study treatment, number of events (nE): 0
  Study drug-related AEs leading to discontinuation of study treatment, number of patients: 0 nS (%)
  Study drug-related AEs, number of events (nE): 6
  Study drug-related AEs, number of patients: 1 (14.3) nS (%)
  Total AEs, number of events (nE): 31
  Total AEs, number of patients: 4 (57.1) nS (%)
[2]; 50 mg/200 mg, n = 6
  AE by preferred term: Abdominal discomfort: 0 n (%)
  AE by preferred term: Blood alkaline phosphatase increased: 1 (16.7) n (%)
  AE by preferred term: Headache: 3 (50.0) n (%)
  AE by preferred term: Oropharyngeal pain: 0 n (%)
  AE by preferred term: Pyrexia: 0 n (%)
  AE by preferred term: Upper respiratory tract infection: 0 n (%)
  AEs leading to discontinuation of study treatment, number of events (nE): 1
  AEs leading to discontinuation of study treatment, number of patients: 1 (16.7) nS (%)
  AEs of mild intensity, number of events (nE): 6
  AEs of mild intensity, number of patients: 4 (66.7) nS (%)
  AEs of moderate intensity, number of events (nE): 1
  AEs of moderate intensity, number of patients: 1 (16.7) nS (%)
  AEs of severe/serious intensity, number of events (nE): 0
  AEs of severe/serious intensity, number of patients: 0 nS (%)
  Study drug-related AEs leading to discontinuation of study treatment, number of events (nE): 1
  Study drug-related AEs leading to discontinuation of study treatment, number of patients: 1 (16.7) nS (%)
  Study drug-related AEs, number of events (nE): 3
  Study drug-related AEs, number of patients: 3 (50.0) nS (%)
  Total AEs, number of events (nE): 7
  Total AEs, number of patients: 5 (83.3) nS (%)
[2]; 13 patients, until data cutoff
  Deaths: No deaths
  Tolerability: overall well-tolerated and safe
[2]; 13 patients, until data cutoff, listed as iptacopan
  Tolerability: safe and well-tolerated
[2]; Total, n = 13
  AE by preferred term: Abdominal discomfort: 2 (15.4) n (%)
  AE by preferred term: Blood alkaline phosphatase increased: 2 (15.4) n (%)
  AE by preferred term: Cough: 2 (15.4) n (%)
  AE by preferred term: Headache: 4 (30.8) n (%)
  AE by preferred term: Oropharyngeal pain: 2 (15.4) n (%)
  AE by preferred term: Pyrexia: 2 (15.4) n (%)
  AE by preferred term: Upper respiratory tract infection: 2 (15.4) n (%)
  AEs leading to discontinuation of study treatment, number of events (nE): 1
  AEs leading to discontinuation of study treatment, number of patients: 1 (7.7) nS (%)
  AEs of mild intensity, number of events (nE): 35
  AEs of mild intensity, number of patients: 8 (61.5) nS (%)
  AEs of moderate intensity, number of events (nE): 3
  AEs of moderate intensity, number of patients: 2 (15.4) nS (%)
  AEs of severe/serious intensity, number of events (nE): 0
  AEs of severe/serious intensity, number of patients: 0 nS (%)
  Study drug-related AEs leading to discontinuation of study treatment, number of events (nE): 1
  Study drug-related AEs leading to discontinuation of study treatment, number of patients: 1 (7.7) nS (%)
  Study drug-related AEs, number of events (nE): 9
  Study drug-related AEs, number of patients: 4 (30.8) nS (%)
  Total AEs, number of events (nE): 38
  Total AEs, number of patients: 9 nS (%) and 9 (69.2) nS (%)
[2]; Total, n = 13, listed as iptacopan
  Study drug-related AEs, number of patients: 4 nS (%)
[2]; in vivo
  Dose dependence of the AE profile of the 2 cohorts: no dose-dependent changes in the AE profile
[2]; until data cutoff
  Severe or serious AEs: no severe or serious AEs
[2]; [11]
  Breakthrough hemolysis: no breakthrough hemolysis was observed; also recorded: no thromboembolic events or breakthrough hemolysis were reported
  Severe or serious AEs: no severe or serious adverse events reported; also recorded: no serious nor severe AEs
[2]; until data cutoff, no prophylactic anticoagulation
  Thromboembolic events: No thromboembolic events were reported; also recorded: no thromboembolic events were observed; also recorded: no thromboembolic events or breakthrough hemolysis were reported
[3]
  Bb levels: decreased rapidly
[4]
  Effect of iptacopan add-on on hemolysis and Hb levels: significant reductions in both intra- and extravascular hemolysis and transfusion-free improvements in Hb levels
[5]
  Suppression of alternative pathway activity (Wieslab assay): near-maximal inhibition
[6]; Week 12, 25 mg/100 mg (cohort 1), baseline 33.6
  Clone size (PNH red blood cells, type II+III) (%), mean, Raw: 82.9%
[6]; Week 12, 50 mg/200 mg (cohort 2), baseline 49.1
  Clone size (PNH red blood cells, type II+III) (%), mean, Raw: 91.1%
[6]; both cohorts
  Effect on C3d deposition on RBC: near-total abrogation of C3d deposition on RBC
[7]; week 12, both cohorts
  Patients with Hb levels above 120 g/L: 5
[7]; week 12, cohort 1
  Patients achieving reticulocyte count ≤150 × 10^9/L, number: 4
  Patients achieving reticulocyte count ≤150 × 10^9/L, percent: 66.7%
  Patients with Hb levels above 120 g/L: 3
[7]; week 12, cohort 1, baseline 32.4
  Mean bilirubin level: 11.7 µmol/L
[7]; week 12, cohort 1, baseline 88.5
  Mean Hb level: 115.2 g/L
[7]; week 12, cohort 1, baseline 217.6
  Mean reticulocyte count: 1.308e+11 L⁻¹
[7]; week 12, cohort 2
  Patients achieving reticulocyte count ≤150 × 10^9/L, number: 4
  Patients achieving reticulocyte count ≤150 × 10^9/L, percent: 100%
  Patients with Hb levels above 120 g/L: 2
[7]; week 12, cohort 2, baseline 35.3
  Mean bilirubin level: 14.8 µmol/L
[7]; week 12, cohort 2, baseline 76.9
  Mean Hb level: 109.0 g/L
[7]; week 12, cohort 2, baseline 211.1
  Mean reticulocyte count: 1.048e+11 L⁻¹
[8]
  LDH levels maintained by all patients: < 1.5 × ULN
[9]; 25 to 200 mg twice daily
  Dose proportionality of exposure (AUClast and Cmax): underproportional in relationship to dose
[9]; doses of ≥50 mg twice daily, steady state
  Mean trough level exposures: ≥ 900 ng/mL
[9]; human, plasma, oral, 25 mg
  AUC(0-t): 6290 ng·h/mL
[9]; human, plasma, oral, 200 mg
  AUC(0-t): 19900 ng·h/mL
  Cmax: 4520 ng/mL
